Assays:
HOP-62 = assay: Cytotoxicity against human HOP62 cells after 24 hrs by SRB assay; format: cell-based; conditions: hop-62, 24 h
Procedure, shortened: (§1)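 NCI 60-cell screen. Cells grown in RPMI 1640 with 5% FBS and 2 mM L-glutamine, seeded at 5,000–40,000 cells/well, preincubated 24 h at 37 °C in 5% CO2. Drug stock in DMSO, diluted in medium with gentamicin; five final concentrations, 100, 10, 1.0, 0.1 and […]. Time-zero plates were TCA-fixed. Protein read by SRB staining; GI50, TGI and LC50 taken relative to time-zero.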

U-251 = assay: Cytotoxicity against human U251 cells after 24 hrs by SRB assay; format: functional; conditions: U-251, 24 h
Procedure, shortened: (§2)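 NCI 60-cell screen. Cells are grown in RPMI 1640 with 5% FBS and 2 mM L-glutamine and seeded at 5,000–40,000 cells/well according to doubling time. They are preincubated 24 h at 37 °C in 5% CO2, and Tz plates are TCA-fixed at drug addition. Drug stock is in DMSO, diluted in medium with gentamicin, and tested at five concentrations (100, 10, 1.0, 0.1, […]). Protein is read by SRB staining. GI50, TGI and LC50 are derived relative to time-zero and control wells.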

HCC 2998 = assay: Cytotoxicity against human HCC2998 cells after 24 hrs by SRB assay; format: cell-based; conditions: hcc 2998, 24 h; procedure, shortened: as §1
MOLT-4 = assay: Cytotoxicity against human MOLT4 cells after 24 hrs by SRB assay; format: functional; conditions: MOLT-4, 24 h
Procedure, shortened: (§3)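 NCI 60-line screen. Cells in RPMI 1640 with 5% FBS and 2 mM L-glutamine, seeded at 5,000–40,000 cells/well by doubling time, then incubated 24 h at 37 °C, 5% CO2 before dosing. Time-zero plates fixed with TCA at drug addition. DMSO stocks diluted in medium with gentamicin to five concentrations, […]. Protein read by SRB staining. GI50, TGI and LC50 derived relative to control and time-zero.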

HCT-15 = assay: Cytotoxicity against human HCT15 cells after 24 hrs by SRB assay; format: cell-based; conditions: hct-15, 24 h; procedure, shortened: as §1
BT-549 = assay: Cytotoxicity against human BT549 cells after 24 hrs by SRB assay; format: functional; conditions: BT-549, 24 h; procedure, shortened: as §3
SR [1] = assay: (§4) Cytotoxicity against human SR cells after 24 hrs by SRB assay; format: functional; procedure, shortened: as §2
SR [2] = assay: as §4; format: cell-based
Procedure, shortened: (§5)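 NCI 60-cell-line screen: cells grown in RPMI 1640 with 5% FBS and 2 mM L-glutamine, seeded at 5,000–40,000 cells/well by doubling time, and preincubated 24 h at 37 °C in 5% CO2. Time-zero plates were TCA-fixed. DMSO stocks were diluted in medium with gentamicin to five concentrations (100, 10, 1.0, 0.1, […]). Protein was read by SRB, and GI50, TGI and LC50 were derived against time-zero.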

DU-145 = assay: Cytotoxicity against human DU145 cells after 24 hrs by SRB assay; format: functional; conditions: DU-145, 24 h; procedure, shortened: as §3
CCRF-CEM = assay: Cytotoxicity against human CCRF-CEM cells after 24 hrs by SRB assay; format: functional; procedure, shortened: as §3
RPMI-8226 = assay: Cytotoxicity against human RPMI8226 cells after 24 hrs by SRB assay; format: cell-based; conditions: rpmi-8226, 24 h; procedure, shortened: as §1
MDA-MB-435 = assay: Cytotoxicity against human MDA-MB-435 cells after 24 hrs by SRB assay; format: cell-based; conditions: mda-mb-435, 24 h; procedure, shortened: as §1
KM12 = assay: Cytotoxicity against human KM12 cells after 24 hrs by SRB assay; format: functional; conditions: KM12, 24 h; procedure, shortened: as §3
LOX IMVI = assay: Cytotoxicity against human LOXIMVI cells after 24 hrs by SRB assay; format: cell-based; procedure, shortened: as §1
SW-620 = assay: Cytotoxicity against human SW620 cells after 24 hrs by SRB assay; format: functional; conditions: SW-620, 24 h; procedure, shortened: as §2
RXF 393 [3] = assay: (§6) Cytotoxicity against human RXF393 cells after 24 hrs by SRB assay; format: cell-based; conditions: rxf 393, 24 h; procedure, shortened: as §1
NCI/ADR-RES [4] = assay: (§7) Cytotoxicity against human NCI/ADR-RES cells after 24 hrs by SRB assay; format: functional; procedure, shortened: as §3
HT-29 = assay: Cytotoxicity against human HT-29 cells after 24 hrs by SRB assay; format: cell-based; conditions: ht-29, 24 h; procedure, shortened: as §1
SF-268 = assay: Cytotoxicity against human SF268 cells after 24 hrs by SRB assay; format: functional; conditions: SF-268, 24 h; procedure, shortened: as §3
EKVX = assay: Cytotoxicity against human EKVX cells after 24 hrs by SRB assay; format: cell-based; procedure, shortened: as §1
SK-MEL-5 = assay: Cytotoxicity against human SK-MEL-5 cells after 24 hrs by SRB assay; format: functional; conditions: SK-MEL-5, 24 h; procedure, shortened: as §3
NCI/ADR-RES [5] = assay: as §7; format: cell-based; procedure, shortened: as §1
RXF 393 [6] = assay: as §6; format: functional; conditions: RXF 393, 24 h; procedure, shortened: as §3
HOP-92 = assay: Cytotoxicity against human HOP92 cells after 24 hrs by SRB assay; format: functional; conditions: HOP-92, 24 h; procedure, shortened: as §3
SNB-75 = assay: Cytotoxicity against human SNB75 cells after 24 hrs by SRB assay; format: functional; conditions: SNB-75, 24 h; procedure, shortened: as §2
MDA-MB-468 [7] = assay: (§8) Cytotoxicity against human MDA-MB-468 cells after 24 hrs by SRB assay; format: functional; conditions: MDA-MB-468, 24 h; procedure, shortened: as §3
OVCAR-5 = assay: Cytotoxicity against human OVCAR5 cells after 24 hrs by SRB assay; format: functional; conditions: OVCAR-5, 24 h; procedure, shortened: as §3
SNB-19 [8] = assay: (§9) Cytotoxicity against human SNB19 cells after 24 hrs by SRB assay; format: cell-based; conditions: snb-19, 24 h; procedure, shortened: as §5
TK-10 = assay: Cytotoxicity against human TK10 cells after 24 hrs by SRB assay; format: cell-based; conditions: tk-10, 24 h; procedure, shortened: as §5
SNB-19 [9] = assay: as §9; format: functional; conditions: SNB-19, 24 h; procedure, shortened: as §2
NCI-H522 = assay: Cytotoxicity against human NCI-H522 cells after 24 hrs by SRB assay; format: cell-based; conditions: nci-h522, 24 h; procedure, shortened: as §1
T47D = assay: Cytotoxicity against human T47D cells after 24 hrs by SRB assay; format: cell-based; procedure, shortened: as §5
NCI-H460 = assay: Cytotoxicity against human NCI-H460 cells after 24 hrs by SRB assay; format: functional; conditions: NCI-H460, 24 h; procedure, shortened: as §3
NCI-H226 = assay: Cytotoxicity against human NCI-H226 cells after 24 hrs by SRB assay; format: functional; conditions: NCI-H226, 24 h; procedure, shortened: as §3
ACHN = assay: Cytotoxicity against human ACHN cells after 24 hrs by SRB assay; format: functional; procedure, shortened: as §3
A549 = assay: Cytotoxicity against human A549 cells after 24 hrs by SRB assay; format: cell-based; conditions: a549, 24 h; procedure, shortened: as §1
MDA-MB-468 [10] = assay: as §8; format: cell-based; conditions: mda-mb-468, 24 h; procedure, shortened: as §1

`O=C(/C=C/c1cc2ccccc2[nH]c1=O)c1ccc(O)cc1` was tested. Which LC50 (HOP-62) did it give?
The LC50 was 85.2 µM.

What about the GI50 (U-251) of the same molecule?
The GI50 was 2.6 µM.

And the TGI (U-251)?
Its TGI is 10.9 µM.

What about the LC50 (HCC 2998) of the same molecule?
Its LC50 is 59.6 µM.

And the GI50 (MOLT-4)?
The GI50 was 3.04 µM.

What about the TGI (MOLT-4) of the same molecule?
Its TGI is 9.91 µM.

What about the LC50 (HCT-15) of the same molecule?
Its LC50 is greater than 100 µM.

And the GI50 (BT-549)?
Its GI50 is 1.95 µM.

And the TGI (BT-549)?
The TGI was 5.35 µM.

What about the GI50 (SR [1]) of the same molecule?
Its GI50 is 1.66 µM.

What about the LC50 (SR [2]) of the same molecule?
The LC50 was greater than 100 µM.

And the GI50 (DU-145)?
The GI50 was 4.02 µM.

And the TGI (DU-145)?
The TGI was 14.3 µM.

What about the GI50 (CCRF-CEM) of the same molecule?
The GI50 was 2.38 µM.

And the TGI (CCRF-CEM)?
The TGI was greater than 100 µM.

And the LC50 (RPMI-8226)?
Its LC50 is greater than 100 µM.

What about the LC50 (MDA-MB-435) of the same molecule?
The LC50 was greater than 100 µM.

And the GI50 (KM12)?
The GI50 was 1.89 µM.

And the TGI (KM12)?
Its TGI is 4.5 µM.

And the LC50 (LOX IMVI)?
The LC50 was greater than 100 µM.

And the GI50 (SW-620)?
The GI50 was 1.89 µM.

And the TGI (SW-620)?
The TGI was 4.45 µM.

And the LC50 (RXF 393 [3])?
Its LC50 is 6.33 µM.

And the GI50 (NCI/ADR-RES [4])?
Its GI50 is 2.9 µM.

And the TGI (NCI/ADR-RES [4])?
The TGI was greater than 100 µM.

What about the LC50 (HT-29) of the same molecule?
Its LC50 is 41.4 µM.

And the GI50 (SF-268)?
Its GI50 is 3.76 µM.

What about the TGI (SF-268) of the same molecule?
Its TGI is 23.3 µM.

And the LC50 (EKVX)?
The LC50 was 55.2 µM.

What about the GI50 (SK-MEL-5) of the same molecule?
Its GI50 is 3.98 µM.

And the TGI (SK-MEL-5)?
Its TGI is 13.3 µM.

What about the LC50 (NCI/ADR-RES [5]) of the same molecule?
The LC50 was greater than 100 µM.

And the GI50 (RXF 393 [6])?
The GI50 was 1.65 µM.

And the TGI (RXF 393 [6])?
Its TGI is 3.23 µM.

What about the GI50 (HOP-92) of the same molecule?
The GI50 was 3.26 µM.

And the TGI (HOP-92)?
Its TGI is 23.2 µM.

What about the GI50 (SNB-75) of the same molecule?
Its GI50 is 9.3 µM.

What about the TGI (SNB-75) of the same molecule?
Its TGI is 23 µM.

And the GI50 (MDA-MB-468 [7])?
The GI50 was 2.12 µM.

And the TGI (MDA-MB-468 [7])?
The TGI was 5.3 µM.

What about the GI50 (OVCAR-5) of the same molecule?
The GI50 was 3.2 µM.

What about the TGI (OVCAR-5) of the same molecule?
The TGI was 12.8 µM.

What about the LC50 (SNB-19 [8]) of the same molecule?
The LC50 was 50.6 µM.

And the LC50 (TK-10)?
The LC50 was 34.6 µM.

What about the GI50 (SNB-19 [9]) of the same molecule?
The GI50 was 4.59 µM.

What about the TGI (SNB-19 [9]) of the same molecule?
The TGI was 18 µM.

And the LC50 (NCI-H522)?
Its LC50 is 6.36 µM.

And the LC50 (T47D)?
Its LC50 is 79.6 µM.

And the GI50 (NCI-H460)?
Its GI50 is 2.39 µM.

What about the TGI (NCI-H460) of the same molecule?
Its TGI is 6.87 µM.

And the GI50 (NCI-H226)?
The GI50 was 3.29 µM.

What about the TGI (NCI-H226) of the same molecule?
The TGI was 10.9 µM.

What about the GI50 (ACHN) of the same molecule?
The GI50 was 2.67 µM.

What about the TGI (ACHN) of the same molecule?
The TGI was 8.86 µM.

And the LC50 (A549)?
The LC50 was 89.9 µM.

And the LC50 (MDA-MB-468 [10])?
The LC50 was 19.8 µM.

— ChEMBL document CHEMBL2086296, “Synthesis of novel quinoline-2-one based chalcones of potential anti-tumor activity” (Eur J Med Chem, 2012)
